# CRFR2-BP antag – CRF-BP/CRF-R2 complex antagonism. 350,000 compounds, 0.59% hits. inhibition, % at 11.8 µM. HEK293 CRF-R2/CRF-BP, CRF-induced calcium fluorescence;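 active = inhibition of the ligand-induced calcium signal above about 50% at the single tested concentration, limit read from the data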
# CHOP UPR activ – apoptotic UPR (CHOP) activation | AID 449763 | 330,000 compounds, 0.34% hits | CHO-CHOP luciferase reporter, luminescence; percent of tunicamycin response over DMSO baseline | activation, % at 10 µM;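 active = at 10 µM dose, activation of 40% or more, normalized to positive control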;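 note: 100% = tunicamycin at 10 µg/mL and 0% = DMSO alone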
#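 Assay system: CHO cells with stable CHOP pathway luciferase reporter; Buffer or medium: F12 plus 10% serum; Times: 16-18 h cell attachment, then 6 h compound exposure, 37 °C; Signal: luciferase luminescence; Read-out basis: percent activation relative to tunicamycin control; Control set: tunicamycin high control, DMSO low control.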
# 697 NFkB inh – inhibitors of the PMA/ionomycin-induced NF-kB reporter in 697 B cells; 697 B-cell NF-kB luciferase reporter, 16 h; inhibition, % at 4 µM; 330,000 compounds, 0.33% hits; AID 435022; in the data active = inhibition above about 35%
# XBP1 UPR activ – activators of adaptive arm of unfolded protein response (XBP1) | 330,000 compounds, 0.33% hits | CHO-XBP1 luciferase reporter, IRE1-XBP1 UPR activation, luminescence; percent of tunicamycin response, DMSO as zero | activation, % at 20 µM | AID 463104;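 active = versus positive control, 20 µM dose yields 30% or more activation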;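 note: 100% = tunicamycin at 10 µg/mL and 0% = DMSO only wells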
#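 Material: IRE1-XBP1 luciferase reporter CHO line / Quantity: one thousand reporter cells per well / Buffer or medium: F12 with 10% serum / Compound: 20 µM single concentration, DMSO 1% / Times: 6 h treatment, 37 °C / Detection: Steady-Glo luciferase glow luminescence, 10 min after reagent addition / Benchmarks: tunicamycin high, DMSO low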
# Jurkat NFkB inh – lowers PMA/ionomycin-induced NF-kB signal in Jurkat cells; PMA/ionomycin-induced NF-kB luciferase reporter, luminescence; inhibition, % at 4 µM; 330,000 compounds, 0.53% hits; AID 435003; in the data active = inhibition above about 50%
# Jurkat NFkB conf – lowers PMA/ionomycin-induced NF-kB signal in Jurkat cells; shares compounds with Jurkat NFkB inh; Jurkat NF-kB luciferase, 16 h; inhibition, % at 4 µM; 2,700 compounds, 27% hits;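 active = inhibition reaching about 45% at 4 µM in either replicate, limit read from the data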;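 note: plate controls were PMA/ionomycin stimulated DMSO wells for no effect and unstimulated DMSO wells for full effect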
# 697 NFkB conf – lowers PMA/ionomycin-induced NF-kB signal in 697 B cells; 697 B-cell NF-kB luciferase, 16 h; 2,000 compounds, 35% hits; inhibition, % at 4 µM; shares compounds with 697 NFkB inh; in the data active = inhibition mostly above about 28%, no sharp cut-off; inactive = mostly below about 22%
# Numbers without * were called inactive; i = inactive; . = no result shown. Most compounds without a hit are left out; they make up all but 1.8% or so of the library.
SMILES,CRFR2-BP antag,CHOP UPR activ,697 NFkB inh,XBP1 UPR activ,Jurkat NFkB inh,Jurkat NFkB conf,697 NFkB conf
Cc1ccc(-c2cn(-c3ccccc3)c(=S)[nH]2)cc1C,-37,3,-286,-5,-152,-29,-327
COc1ccc(-c2nc(-c3ccncc3)no2)c(OC)c1,3,-3,-380,-6,-201,-98,-283
COc1ccc(OCC(=O)Nc2ccccc2Cl)cc1,-1,7,13,-1,-60,.,.
O=C(NC(=S)Nc1ccccn1)c1ccccc1,4,3,-156,0,-150,26,.
CC(C)(C)c1ccc(-c2nc(-c3ccncc3)no2)cc1,-37,1,-355,-3,-193,-69,-379
CC(C)CCn1cnc2c(sc3nc4c(cc32)CSC(C)(C)C4)c1=O,-22,4,-359,-1,-208,-65,-286
CCOc1ccc(S(=O)(=O)N2CCC(C(=O)NCCc3ccccc3)CC2)cc1,12,3,12,1,-1,.,.
CN(C)c1ccc(-c2n(C)c3ccccc3[n+]2C)cc1,-3,2,42*,0,76*,60*,57*
CCC(C)NC(=O)C1CCC(CNS(=O)(=O)c2ccc3c(c2)N(C(C)=O)CCO3)CC1 (centres undefined),-6,2,3,-3,-3,.,.
Nc1nc(-c2ccccc2)cn1N,-1,-4,-14,0,4,.,.
Cc1nc(N2CCCCC2)[nH]c(=O)c1CN(C)N=O,-15,.,.,.,.,.,.
Cc1ccc2nc(-c3ccc(NC(=O)CSc4ccccc4)cc3)[nH]c2c1,6,2,-118,3,-153,-118,.
O=C1NC[C@@H](c2ccccc2)OC(=O)[C@H](Cc2ccc(F)cc2)C/C=C\C[C@H]1CC(=O)N(CCO)Cc1ccccc1,-9,0,11,-2,-3,.,.
CCOc1ccc(-c2cc(C(=O)N/N=C/c3cccnc3)c3ccccc3n2)cc1,-1,4,-393,6,58*,-4,-301
Cc1ccc(C(=O)c2cc([N+](=O)[O-])ccc2N2CCOCC2)cc1C,-100,0,-75,2,66*,51*,.
O=C(/C=C/c1ccc([N+](=O)[O-])cc1)c1ccco1,-37,1,20,0,2,.,.
Cc1ccc(Cl)c(N/C=C/C(=O)c2ccccc2)c1,1,4,-229,5,-181,-80,.
O=C(Nc1ccc(Cn2cccn2)cc1)c1ccc(COc2ccc(Br)cc2)cc1,9,0,-34,0,-2,.,.
Cc1cc(Cl)ccc1NC(=O)c1ccc2c(c1)OCO2,6,6,-89,2,-81,.,.
Cc1ccc[n+](CC(=O)/C=C2\N(C)c3ccccc3C2(C)C)c1,-3,2,48*,-1,55*,10,1
Cc1c(NC(=O)CSc2nnc3c4ccccc4n(CCc4ccccc4)c3n2)c(=O)n(-c2ccccc2)n1C,3,-4,i,-6,-32,.,i
CC(=O)Nc1sc2c(c1C(c1ccc(Cl)cc1)N1CCOCC1)CCCC2 (centres undefined),-5,1,-7,1,-3,.,.
O=C(CN1C(=O)c2ccccc2S1(=O)=O)c1ccccc1F,-9,-5,0,-13,-3,.,.
CCN(Cc1ccccc1)C(=O)CN1C(=O)COc2ccc(S(=O)(=O)NC3CCCC3)cc21,-22,0,-8,-2,14,.,.
COc1ccc(NC(=O)CSc2nc(SC)ns2)cc1,15,3,-58,5,-154,-45,.
CCOc1ccc(CNC(=O)c2cc3oc4ccccc4c3n2C)cc1,40,0,-389,0,-60,.,-186
Brc1ccccc1-c1nc(-c2ccccc2)no1,.,-2,-303,-6,-153,-98,-329
CCOC(=O)c1sc(NC(=O)Nc2ccccc2Cl)cc1C,10,6,-420,4,-277,-171,i
